STAT3 inh-1: reduces IL-6 driven STAT3 reporter signal; inhibition, % at 5.5 µM; AID 862; 190,000 compounds, 0.89% hits; U3A cells, IL-6 STAT3-luciferase reporter, luminescence; host cell line lacks STAT1;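 active means inhibition above the mean inhibition across all screened compounds plus 3 SD, cut at about 44% in these data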;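 further: 0% = DMSO only wells and 100% = 100 µM nifuroxazide control wells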
STAT3 act: activators of IL-6 induced STAT3 signaling; 190,000 compounds, 0.91% hits; U3A cells, IL-6 STAT3-luciferase reporter, luminescence; 100% = signal with IL-6 EC80 alone; activation (% of control), % at 5.6 µM;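 active means activation above the screen-wide mean of compound activation plus 3 SD, cut at about 130% in these data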;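 further: 0% = background luminescence of wells with medium and substrate only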
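Material: human U3A cells carrying STAT3-luciferase construct. Measured by: reporter luminescence signal. Timing: compound 1 h, then IL-6 6 h at 37 °C.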
FLuc act counter: firefly luciferase counter-screen for stimulation assays. activation factor at 10 µM. ATPlite luciferase biochemical, luminescence, 10 min; 0 = ATP-free wells, 1 = DMSO control. 200,000 tested, under 10 active. AID 1027;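 active means luciferase activation factor, scaled between plate controls, of at least 2 with compound at 10 µM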
Target sequence (P08659 whole entry, looked up): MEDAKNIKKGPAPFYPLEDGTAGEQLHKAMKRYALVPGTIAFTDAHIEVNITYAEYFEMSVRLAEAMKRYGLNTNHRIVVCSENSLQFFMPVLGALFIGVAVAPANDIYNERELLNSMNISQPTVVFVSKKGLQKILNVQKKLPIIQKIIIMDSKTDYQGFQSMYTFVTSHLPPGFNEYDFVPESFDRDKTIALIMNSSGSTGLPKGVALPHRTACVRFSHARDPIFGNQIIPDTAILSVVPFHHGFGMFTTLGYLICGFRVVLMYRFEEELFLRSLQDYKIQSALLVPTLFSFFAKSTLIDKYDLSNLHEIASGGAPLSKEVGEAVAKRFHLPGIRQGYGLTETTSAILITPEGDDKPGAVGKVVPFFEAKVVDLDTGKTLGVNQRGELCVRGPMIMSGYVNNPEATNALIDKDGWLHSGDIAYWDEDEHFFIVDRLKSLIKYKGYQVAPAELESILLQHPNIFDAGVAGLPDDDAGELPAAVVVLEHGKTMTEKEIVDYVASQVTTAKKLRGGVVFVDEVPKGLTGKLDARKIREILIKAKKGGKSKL
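Assay system: Luciferase/luciferin detection reagent, cell-free biochemical luciferase assay / Read-out: luciferase activation / Benchmarks: No-ATP low control, compound-free enzyme-plus-ATP high control / Medium: PBS buffer for ATP / Detection: luminescence measurement of luciferase light output / Schedule: 10 min at ambient temperature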
FLuc inhib CS: counter-screen for luciferase assay inhibitors: firefly luciferase inhibition; ATPLite firefly luciferase biochemical luminescence, 10 min; inhibition, % at 10 µM; 200,000 compounds, 1.5% hits;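 active means inhibition above about 50% when tested at 10 µM, limit read from the data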
STAT1 activator: activators of IFN-gamma induced STAT1 signaling | NIH 3T3 STAT1-luciferase reporter, luminescence; 100% = IFN-gamma alone, no compound | activation (% of control), % at 5.5 µM | 200,000 compounds, 2.6% hits | AID 932;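 active means activation above the screen-wide mean activation plus 3 SD, cut at about 130% in these data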;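 further: raw ratio to IFN-gamma control signal so 100% means no change and 0% no light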
STAT1 blocker: reduces IFN-gamma driven STAT1 reporter signal; NIH 3T3 STAT1-luciferase reporter, luminescence; inhibition, % at 5.5 µM; 200,000 compounds, 0.35% hits;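 active means inhibition above a set limit, the mean inhibition across all tested compounds plus 3 SD, cut at about 34% in these data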;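 further: 0% = IFN-gamma with DMSO and 100% = IFN-gamma with 300 µM nifuroxazide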
STAT3 inh-2: STAT3 inhibition, confirmation assay; shares compounds with STAT3 inh-1; U3A cells, IL-6 STAT3 luciferase reporter, luminescence; cell line lacks STAT1; inhibition, % at 5.7 µM; 1,200 compounds, 45% hits;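 active means inhibition above the hit cutoff computed for the primary STAT3 screen, cut at about 44% in these data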;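 further: 0% = IL-6 plus DMSO and 100% = IL-6 plus nifuroxazide control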
NFkB inh 2: NF-kappaB inhibition in STAT3 inhibitor counter-screen; HEK293T NF-kB luciferase reporter, TNF-alpha induced; shares compounds with STAT3 inh-1; inhibition, % at 5.7 µM; 1,200 compounds, 36% hits;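 active means inhibition above the mean of solvent-only control wells plus 3 SD, cutoff set per campaign, cut at about 13% in these data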;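 further: 0% = TNF-alpha with DMSO and 100% = TNF-alpha with MG high control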
STAT1 inh STAT3c: STAT1 inhibition in STAT3 inhibitor counter-screen; shares compounds with STAT3 inh-1; NIH 3T3 STAT1-luciferase reporter, IFN-gamma induced, luminescence; inhibition, % at 5.7 µM; 1,200 compounds, 27% hits; AID 1317;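 active means inhibition above the mean plus 3 SD of solvent-only control wells, limit set per screening run, cut at about 16% in these data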;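 further: 0% = DMSO with IFN-gamma and 100% = nifuroxazide control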
Starred values were filed as active, the others as inactive; x = not tested or not shown. Sampled rows, rich in hits. Any-hit rate of the full collection: about 4.9%.

SMILES	STAT3 inh-1	STAT3 act	FLuc act counter	FLuc inhib CS	STAT1 activator	STAT1 blocker	STAT3 inh-2	NFkB inh 2	STAT1 inh STAT3c
CN(C(=O)Cc1noc2ccccc12)c1ccccc1	23.3	82.5	1	1.4	100.0	0.0	x	x	x
CCC(=O)N1CCN(c2ccc(NC(=O)c3cc4ccccc4o3)cc2)CC1	32.7	73.8	1.1	-9.5	113.6	-14.8	x	x	x
CC1CCC2C(=O)N(c3ccc(Cc4ccncc4)cc3)C(=O)C2C1 (stereo not given)	73.7*	37.7	1	-2.2	69.7	31.8	70.4*	23.3*	21.4*
COc1ccc(CNCC(=O)Nc2ccccc2-n2cccc2)cc1	3.7	98.9	1	-1.6	90.9	9.1	x	x	x
CCn1ccnc1CN(C)Cc1nc(CCC(C)C)no1	6.6	96.2	1.1	-6.0	104.3	-6.6	x	x	x
Cc1ccc(Nc2n[nH]c(C)c2[N+](=O)[O-])cc1	-4.1	103.0	0.9	10.0	146.9*	-51.6	x	x	x
COc1ccccc1N/N=C/c1ccc2c(c1)OCO2	71.6*	39.5	0.9	8.4	55.2	50.7*	x	x	x
Cc1cccc(Nc2nc(-c3c(C)nc4ccccn34)cs2)c1	58.0*	56.4	1.1	-6.4	89.0	12.3	62.3*	17.8*	15.6
COC(=O)c1ccc(NC(=O)CCN2CCN(CCC(=O)Nc3ccc(C(=O)OC)cc3)CC2)cc1	48.6*	60.8	1.1	-5.6	103.5	0.0	38.3	8.3	4.2
Cc1[nH]nc2c1C1(CCN(C(=O)OCc3ccccc3)CC1)C(C#N)=C(N)O2	48.8*	62.8	1	-3.8	88.5	12.8	21.4	-6.3	-3.3
O=C(/C=C/c1ccc(Cl)cc1)Nc1ccc(CN2CCOCC2)cc1	44.7*	59.6	1	2.4	96.0	4.4	62.2*	14.2*	5.9
Cc1ccccc1Nc1nc(N)nc(COC(=O)c2ccc(O)cc2)n1	24.3	81.7	1	-1.7	102.9	-3.2	x	x	x
Cc1cccc(-n2ncc3c(N4CCOCC4)ncnc32)c1	77.7*	33.1	0.1	94.4*	90.6	10.4	62.3*	28.2*	-19.5
O=C(Nc1ccc(CN2CCOCC2)cc1)c1cc2ccccn2n1	75.8*	40.9	0.2	78.5*	83.7	18.2	26.5	-2.2	-49.8
O=C(Nc1cccc(S(=O)(=O)Nc2ccccc2Cl)c1)c1ccc(Cl)nc1	43.8*	66.3	1	-4.0	77.9	24.3	50.3*	11.0	13.2
COC(=O)c1c(O)cc(C(C)(C)C)n(-c2ccc(F)cc2)c1=O	-1.4	101.5	1.1	-9.8	103.8	-4.3	x	x	x
OCCC1CN(Cc2cccn2-c2nccs2)CCN1Cc1ccc(F)c(F)c1 (stereo not given)	0.5	104.1	1.1	-6.6	90.1	9.2	x	x	x
CCOC(=O)NC(=O)COC(=O)CCCSc1nc2ccccc2s1	2.3	102.0	1	0.3	93.5	5.7	x	x	x
Cc1c(NC(=O)CS(=O)(=O)c2ccccc2)c(=O)n(-c2ccccc2)n1C	4.0	100.7	1.1	-5.7	99.3	-2.2	x	x	x
Cc1cc(C)cc(OCC(=O)NCC2CCCO2)c1 (stereo not given)	33.7	72.2	1.1	-5.9	84.0	17.2	x	x	x
COCCn1c(C)cc(C(=O)COC(=O)c2cc3c(s2)CCC3)c1C	-6.2	108.0	1.1	-5.6	135.9*	-39.1	x	x	x

From PubChem BioAssay
